In the library only some 3.1% were active in any assay of this set; here they are far more common.
V-ATPase pH: yeast V-ATPase proton transport regulation by pHLuorin. 0.37% of 350,000 active. S. cerevisiae, pHLuorin cytosolic pH fluorescence. response, % at 10 µM; in the data active = response mostly above about 7.3%, no sharp cut-off; inactive = mostly below about 5.4%; note: actives read high
aDG glyco act: alpha-DG glycosylation activation | Pro5-aDG cells, alpha-DG glycosylation AlphaScreen (IIH6); 0% Pro5, 100% B10-LARGE cell signal | 0.22% of 360,000 active | activation, % at 10 µM;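 active = activation of at least 8% versus controls, or a plate z-score of at least 8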;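 note: Pro5 are CHO cells carrying HIG-tagged alpha-DG that lacks glycosylation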
Hep lipid drop: modulators of hepatic lipid droplet formation | AML12 mouse hepatocytes, oleate lipid droplets, BODIPY imaging | inhibition, % at 6.5 µM | 0.4% of 240,000 active | AID 1656;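 active = lipid droplet intensity inhibited by at least 50%, with more than 500 cells counted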
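Assay system: AML12 hepatocytes (mouse); Probe or stimulus: oleic acid at 100 µM to induce lipid droplet formation; Dosing: compound at 6.5 µM only; Schedule: compound with oleate, overnight; Detection: fluorescence imaging, 20x objective, two fields per well; Measure: % inhibition of lipid droplet signal.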
MPTP inh: permeability transition pore inhibition | isolated mouse mitochondria, Ca2+ swelling absorbance, 30 min | inhibition, % at 10 µM | 1.4% of 360,000 active | AID 602449;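 active = inhibition of 50% or more, scaled per plate between neutral and stimulator controls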;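 note: 0% = DMSO wells given calcium and 100% = 1 mM EGTA wells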
ADAM17 inh: inhibits human ADAM17; inhibition, % at 6.95 µM; 0.83% of 370,000 active; recombinant ADAM17, EDANS/DABCYL FRET peptide cleavage; P78536;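 active = inhibition above the mean of compounds lying between control limits plus 3 SD, set per campaign, cut at about 8.5% in these data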;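 note: 0% = DMSO-only wells as the low control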
ADAM10 inh: inhibits human ADAM10 | O14672 | recombinant ADAM10, EDANS/DABCYL FRET peptide cleavage, 3 h | inhibition, % at 7 µM | 0.62% of 370,000 active;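 active = inhibition above a per-campaign cutoff equal to the mean of compounds falling between control-based bounds plus 3 SD, cut at about 20% in these data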;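 note: 0% = DMSO wells while the 100% control is not disclosed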
Target sequence (O14672 214-748 limits assumed): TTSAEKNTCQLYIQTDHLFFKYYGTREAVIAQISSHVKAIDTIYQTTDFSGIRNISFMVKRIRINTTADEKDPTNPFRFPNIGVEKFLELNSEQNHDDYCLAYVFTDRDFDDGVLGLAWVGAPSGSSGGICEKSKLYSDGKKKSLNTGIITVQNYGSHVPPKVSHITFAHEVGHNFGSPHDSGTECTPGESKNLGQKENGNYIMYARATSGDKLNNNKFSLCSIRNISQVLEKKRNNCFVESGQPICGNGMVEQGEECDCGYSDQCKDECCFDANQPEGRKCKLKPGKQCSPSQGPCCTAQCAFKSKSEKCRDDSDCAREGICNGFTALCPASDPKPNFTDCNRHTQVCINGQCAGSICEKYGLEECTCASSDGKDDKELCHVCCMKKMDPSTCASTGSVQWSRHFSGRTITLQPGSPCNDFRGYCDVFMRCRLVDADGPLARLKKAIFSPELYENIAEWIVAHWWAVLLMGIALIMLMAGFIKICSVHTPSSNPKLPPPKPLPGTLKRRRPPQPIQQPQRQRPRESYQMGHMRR
MPTP counter: membrane potential counter-screen of mitochondrial pore inhibitors | shares compounds with MPTP inh | isolated mitochondria, Rhodamine 123 fluorescence | inhibition, % at 10 µM | 78% of 5,000 active | AID 624504; in the data active = inhibition above about 22%;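 note: 0% = DMSO vehicle and 100% = positive control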
MPTP abs DR: MPTP inhibition, dose response swelling confirmation. 58% of 780 active. isolated mitochondria swelling, absorbance. AID 651561. IC50, µM. shares compounds with MPTP inh; in the data active = IC50 below about 20 µM
MPTP cs DR: active in counter-screen for permeability transition pore inhibitors | shares compounds with MPTP inh | isolated mitochondria counterscreen, fluorescence read-out | IC50, µM | 49% of 780 active | AID 651564; in the data active = IC50 below about 80 µM
The depositor's hits bear a star; ? = inconclusive; / = not tested or not shown.

SMILES	V-ATPase pH	aDG glyco act	Hep lipid drop	MPTP inh	ADAM17 inh	ADAM10 inh	MPTP counter	others
COc1ccc(N2CCN(C(=O)CCNC(=O)c3ccc(C(C)(C)C)cc3)CC2)cc1	1	0	16	0	0	1	/
Cc1ccccc1/C=N/Nc1ccnc2cc(Cl)ccc12	3	2	3	99*	-1	-2	91*
CSc1ccccc1NC(=O)COc1ccc(Cl)cc1C	1	0	-25	0	2	7	/
CCOC(=O)[C@]12CCCC=C1N(Cc1ccc(OC)cc1)C(=O)[C@@H]2CC(=O)N1CCSCC1	/	/	/	/	-3	1	/
CCN1CCN(c2ccc(NC(=O)c3cccc(OCc4ccccc4)c3)cc2)CC1	4	0	-50	-4	-3	1	/
O=C(NCc1ccccc1)c1cc(-c2cccc(O)c2)on1	4	0	2	113*	-1	-9	16	MPTP abs DR=4.3*;MPTP cs DR=19*
COC(=O)[C@]12C[C@H](CC(=O)NCc3cccc4ccccc34)C(=O)N(Cc3cccc4ccccc34)C1=C[C@H](C(C)(C)C)O[C@@H]2C	/	/	/	/	3	8	/
O=C(ONC1=NCCCCC1)c1ccc([N+](=O)[O-])cc1	-1	0	4	0	-2	-8	/
CN(Cc1ccccc1)C(=O)OCc1cn(Cc2ccc(C(F)(F)F)cc2)nn1	/	/	/	/	1	7	/
S=C(NC1CCCCC1)N(CCc1nc2ccccc2[nH]1)C1CCCC1	2	2	-3	65*	5	7	79*
COc1ccc(N=c2cc(-c3ccc(O)cc3)oc3ccccc23)cc1	0	0	0	68*	0	1	73*
Nc1[nH]c2cc(Cl)ccc2c1C(=O)NCCc1ccc(Cl)cc1	/	/	/	/	4	9	/
CC(C)CC(=O)NC(c1ccccc1Cl)c1c(O)ccc2ccccc12 (stereo unspecified)	1	0	-32	76*	-2	-24	86*
C=CCn1c(C)cc(C2=NNC(=NC(C)(C)C)SC2)c1C	-5	0	-29	101*	-8	-33	76*
CSc1ccc(CN(C)Cc2cc(=O)oc3c(C)c(C)ccc23)cc1	0	0	-13	30	-1	8	/
C[C@H]1COc2cc(Br)ccc2S(=O)(=O)N1Cc1cn(Cc2ccc(Cl)cc2)nn1	/	/	/	/	0	7	/
S=C(Nc1ccc(Oc2ccccc2)cc1)NC1CCCCC1	1	1	-24	80*	-3	-7	95*
O=C(Nc1cc(S(=O)(=O)N2CCCCC2)ccc1O)c1ccccc1NS(=O)(=O)c1ccc(F)c(F)c1	0	0	5	91*	-6	-11	65*
Cc1ccc(NC(=O)c2ccc(-n3cccn3)c([N+](=O)[O-])c2)cc1	-1	0	/	8	3	4	/
C(=C\c1nc(N2CCCCCC2)c2ccccc2n1)/c1ccccc1	0	0	-6	65*	-8	-27	93*
COc1cccc2sc(N(CCCN(C)C)C(=O)c3ccc(S(=O)(=O)N4CCc5ccccc5C4)cc3)nc12	-1	0	-21	0	-2	5	/
Fc1ccc(CNC(=S)Nc2ccc(Cl)cc2)cc1	-5	0	/	65*	3	8	95*
Cc1ccc(CNC(=O)CCS(=O)(=O)c2cc3c(cc2Br)CCN3C(=O)C2CC2)o1	/	/	/	/	2	-3	/
O=C(NCc1ccc(Cl)cc1)C1C2C=CC3(CN(Cc4ccccc4)C(=O)C13)O2 (stereo unspecified)	/	/	/	/	2	3	/
COc1ccc(S[C@]2(C(=O)N3CCOCC3)CC(=O)N(S(=O)(=O)c3ccc(F)cc3)[C@@H]2c2ccc(OC)cc2)cc1	/	/	/	/	-4	-3	/
SMILES	V-ATPase pH	aDG glyco act	Hep lipid drop	MPTP inh	ADAM17 inh	ADAM10 inh	MPTP counter	others
CCCCC(=O)N[C@H]1CC[C@@]23CCCN2C(=O)CCC[C@H]3[C@H]1CCC	/	/	/	/	0	-3	/
O=C(NCCc1ccccc1)C1CCN(S(=O)(=O)N2CCCCC2)CC1	2	0	-13	0	-2	-2	/
COC(=O)C1CN(Cc2cn(Cc3ccccc3)nn2)CCS(=O)(=O)N1Cc1ccc(C)cc1 (stereo unspecified)	/	/	/	/	0	0	/
O=C(O[C@H]1CC[C@@]23CCCN2C(=O)CCC[C@H]3C1)N1CCN(c2ccccc2)CC1	/	/	/	/	0	-2	/
N#Cc1c(NC(=S)NC(=O)Cc2cccs2)sc2c1CCCCC2	-7	0	/	84*	0	1	74*
S=C(Nc1ccc(Cl)cc1Cl)NC1CCCCC1	-2	0	17	86*	-2	-5	109*
COc1ccc(CC(=O)NC2CCCc3ccccc32)cc1 (stereo unspecified)	1	0	4	3	-2	-2	/
CCOC(=O)c1c(C)[nH]c(C(=O)N/N=C/c2ccc(Br)cc2)c1C	1	0	?	99*	-2	-1	76*
CCOC(=O)c1ccc2nc(Nc3nc4ccc(F)cc4s3)sc2c1	2	2	-5	101*	-4	-18	7	MPTP abs DR=5*;MPTP cs DR=<2.5*
S=C(NCCC(c1ccccc1)c1ccccc1)Nc1cccc(Cl)c1	1	0	/	98*	4	12	87*
Cc1ccc(-c2c(C#N)c(N)n3c(nc4ccccc43)c2C#N)cc1	2	0	-26	27	-7	-17	/
Cc1cccc(/C=N\NC(=O)c2ccc(Cl)cc2)c1O	0	2	-4	74*	-3	-4	80*
O=C(CN1CCCC(O)C1)N1c2ccccc2Sc2ccc(C(F)(F)F)cc21 (stereo unspecified)	4	0	/	0	2	-6	/
CN(C)c1ccc(NC(=O)NC2CCCCN(Cc3cccc(Cl)c3)C2=O)cc1 (stereo unspecified)	/	/	/	/	-4	-3	/
Cc1ccc(-c2nc3ncccn3c2NC(=O)c2ccc(F)cc2)cc1	/	/	/	/	-110	-345	/
CCc1cccc(NC(=O)Nc2ccc3c(c2)OCO3)c1	-3	1	-2	59*	1	3	76*
O=C(Nc1ccc(Cl)cc1)Nc1nnc(SCc2ccc(Cl)cc2)s1	/	0	-35	85*	0	0	24*
CC(O)(c1ccc(F)c(F)c1)c1nc(-c2ccccc2)cs1 (stereo unspecified)	/	0	/	1	6	18	/
Cc1ccc(NC(=O)C2CCN(S(=O)(=O)c3c(C)noc3/C=C/N(C)C)CC2)cc1	0	0	4	0	4	9	/
Cc1ccc2c(c1)nnn2C1CCN(S(=O)(=O)c2cccc(S(=O)(=O)N(C)C)c2)CC1	-4	0	5	88*	3	2	87*
CN1CCN(c2ccc(Cl)cc2NC(=O)/C=C/c2cccc(F)c2)CC1	6	4	-3	74*	0	-5	-23	MPTP abs DR=6.8*;MPTP cs DR=>80
O=C(CN1CCCC1)Nc1ccc(F)cc1	-4	0	1	1	2	7	/
CC(=O)Nc1ccc(NC(=O)C(C)OC(=O)C2(c3ccc(Cl)cc3)CCCC2)cc1 (stereo unspecified)	-3	0	-13	2	-7	10	/
S=C(Nc1ccc(Cl)c(Cl)c1)NC1CCCCC1	3	1	-58	96*	/	/	75*

Screens deposited in PubChem by several laboratories.
